Screening data: PubChem BioAssay, several laboratories
H9c2 protect = cardioprotection against H2O2-induced cell death, primary screen, uHTS, H9c2 cells, ATPLite luminescence. H9c2 cardiomyocytes, H2O2 injury protection, 2 h. protection from H2O2 cell death, % at 20 µM. 360,000 tested, 0.63% active;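 active means compounds giving at least 50% protection of heart cells from peroxide-induced death in the single-dose screen, raw or plate-pattern-corrected value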
GASC-1 inh = inhibitors of GASC-1 histone demethylase, primary screen, biochemical, fluorescence, DELFIA europium; GST-JMJD2C(1-420) H3K9me3 demethylation; inhibition, % at 2.35 µM; AID 2099, 2009; 330,000 tested, 0.069% active;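 active means more than half of a compound's replicate wells show inhibition beyond 50%, single wells judged on their own value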;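 further: signal counts dimethyl H3K9 product captured on neutravidin plate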
PP5 inh = PP5 phosphatase inhibitors, primary screen, biochemical, fluorescence. purified PP5c, OMFP substrate fluorescence. inhibition, % at 6.7 µM. 320,000 tested, 0.18% active;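 active means inhibition above the campaign's mean inhibition across all tested compounds plus 3 SD, cut at about 9.5% in these data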
CTSL1 counter = Fasciola hepatica cathepsin L1 inhibitors, primary screen, counter-screen for PFM18AAP inhibitor project, biochemical, QFRET, fluorogenic peptide substrate; inhibition, % at 5.96 µM; recombinant F. hepatica cathepsin L1, Z-Leu-Arg-MCA fluorescence; 300,000 tested, 0.49% active;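 active means inhibition above the mean of all tested compounds plus 3 SD, set per screening campaign, cut at about 17% in these data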
T cruzi inh = inhibitors of intracellular T. cruzi growth, primary screen, luminescence, NIH3T3 host cells; T. cruzi beta-gal in NIH3T3, 90 h; inhibition, % (test concentration not listed); 300,000 tested, 1.4% active; AID 1885, 2009;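 active means mean inhibition across valid replicates above about 55%, limit read from the data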;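 further: signal also drops with host cell toxicity which is not excluded here; higher percent means less beta-gal luminescence so fewer parasites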
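Assay system: NIH/3T3 host cells with β-galactosidase reporter T. cruzi; input: 5,000 host fibroblasts per well; compound: single 50 nL compound addition per well in DMSO; timing: ≥90 h infection period, 3 h prior cell attachment; measured by: GalScreen β-gal luminescence, detergent lysis, 60 min; evaluation: percent inhibition of parasite-derived β-gal signal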
pCIP destab = p/CIP-EGFP fusion destabilizers, primary screen, fluorescence, F442A cells; Q05BA5; 16 h; decrease of EGFP signal, % at 10 µM; 290,000 tested, 0.01% active;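 active means EGFP signal decrease of at least 30% at 10 µM or well 3 SD below plate mean, unless failing retest; inactive means the rest, including hits failing retest or dose response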
Large screens that a line does not name were inactive. Sampled rows, rich in hits. Any-hit rate of the full collection: about 2.4%.

O=C(N/N=C(\Cc1ncc[nH]1)c1ccccc1)c1ccncc1	none
Cc1ccc(NC(=O)C2CC2C)cc1S(=O)(=O)N1CCOCC1 (stereo not drawn)	T cruzi inh 60 (no result: pCIP destab)
COc1ccccc1/C=C/CN1CCCC(CCC(=O)NCc2ccc(F)c(F)c2)C1 (stereo not drawn)	T cruzi inh 67.6
CC(=O)Nc1cc(-c2ccc(C(=O)NC3CC3)cc2)cn2c(-c3cccc(C(F)(F)F)c3)cnc12	none (no result: GASC-1 inh, PP5 inh, CTSL1 counter, T cruzi inh, pCIP destab)
Cc1noc(C)c1Cn1nc(C(=O)O)c2ccccc2c1=O	H9c2 protect 63.7
Cc1ccc(S(=O)(=O)NC(=O)COc2ccc(Cl)cc2Cl)cc1	none
CCOC(=O)C1=C(C)NC2=C(C(=O)c3ccccc32)C1c1ccc([N+](=O)[O-])o1 (stereo not drawn)	H9c2 protect 60.9, T cruzi inh 58.3
O=C(COc1ccccc1)N/N=C/c1ccc([N+](=O)[O-])o1	T cruzi inh 82.6
COc1cccc(C2=Nn3c(nnc3-c3ccccc3O)SC2)c1	none
CCOC(=O)N1CCN(S(=O)(=O)c2ccc(C(=O)N(CCN(C)C)c3nc4ccc(Cl)cc4s3)cc2)CC1	T cruzi inh 76
O=C(COC(=O)CCc1nc2ccccc2c(=O)[nH]1)NC(c1ccccc1)c1ccccc1	H9c2 protect 59
O=C(NNc1cccc(Cl)c1)c1cccnc1Oc1ccccc1	none
CC1=Nc2ccccc2N=C(NC(=O)CN2CCN(c3ccccc3)CC2)C1c1ccccc1 (stereo not drawn)	T cruzi inh 62.7
Oc1ccc(Nc2nc(N3CCCC3)c3ccccc3n2)cc1	T cruzi inh 59
CCN(CC)C(=O)C1=C(C)N(CCC2=CCCCC2)C(=O)C(CC(=O)NCCN2CCOCC2)C1 (stereo not drawn)	none (no result: GASC-1 inh, PP5 inh, CTSL1 counter, T cruzi inh, pCIP destab)
COc1cccc(-c2nc(-c3ccc4c(c3)-c3ccccc3S4(=O)=O)c(-c3ccccc3)[nH]2)c1OC	none
CS(=O)(=O)N1CCc2cc(-c3csc(NC(=O)Cc4ccccc4)n3)ccc21	T cruzi inh 55
Cc1cccc(OCCCC(=O)NNC(=O)c2ccncc2)c1	none (no result: GASC-1 inh, PP5 inh, CTSL1 counter, T cruzi inh, pCIP destab)
C[n+]1c2n(c3ccccc31)N=C(c1cc(C(C)(C)C)c(O)c(C(C)(C)C)c1)CS2	T cruzi inh 60.8
CCN(CCCNC(=O)COc1cc(=O)n(CC)c2ccccc12)Cc1ccccc1	none
COc1ccc(Nc2nc(N3CCCCC3)c3ccccc3n2)cc1	none
COC(=O)[C@@H]1CC[C@H](C)[C@@H](c2ccc(C)cc2)N1C(=O)c1ccc(/C=N/OC[C@@H](O)[C@H]2O[C@@H]3OC(C)(C)O[C@@H]3[C@H]2O)cc1	none (no result: H9c2 protect, PP5 inh, CTSL1 counter)
CC(C)(C)C(=O)Cn1c(=N)n(Cc2ccccc2)c2ccccc21	none
O=c1[nH]c2cc(O)ccc2c2ccccc12	H9c2 protect 56.7 (no result: GASC-1 inh, PP5 inh, CTSL1 counter, T cruzi inh, pCIP destab)
CCC(Oc1ccccc1)C(=O)Nc1ccccc1C(=O)N1CCN(C)CC1 (stereo not drawn)	none
CC(C)c1c(C(=O)N/N=C/C=C/c2ccccc2)nnn1-c1nonc1N	none
CC(OC(=O)Cc1n[nH]c(=O)c2ccccc12)C(=O)Nc1ccc(F)cc1Cl (stereo not drawn)	H9c2 protect 68.8 (no result: pCIP destab)
CC(=O)Nc1ccc(Nc2nc(C(F)(F)F)nc3c2nnn3Cc2ccccc2Cl)cc1	none
CCC(C)N1C(=O)S/C(=C/c2ccc3c(c2)n(C)c(=O)n3C)C1=O (stereo not drawn)	H9c2 protect 57.1
CCc1nn(CCCC(=O)NC2CCCCC2C)c(=O)c2cc3occc3n12 (stereo not drawn)	none (no result: GASC-1 inh, PP5 inh, CTSL1 counter, T cruzi inh, pCIP destab)
CC(NC(=O)Cn1nc(C(F)(F)F)c2c1CCC2)c1ccccc1 (stereo not drawn)	CTSL1 counter 17
COc1c(C)cc(C(=O)C2CCCN(Cc3ccc(Oc4ncccn4)cc3)C2)cc1C (stereo not drawn)	none
Cc1ccc(NC2=C/C(=N/S(=O)(=O)c3cccs3)c3ccccc3C2=O)cc1	CTSL1 counter 60
CCNC(=O)C1CCCN(Cc2ccc(C)c3ccccc23)CC1 (stereo not drawn)	none (no result: GASC-1 inh, PP5 inh, CTSL1 counter, T cruzi inh, pCIP destab)
COc1ccccc1/C=C/c1ccc2cccc(O)c2n1	T cruzi inh 56
